UCH37 DUB inh: blocks the human deubiquitinase UCH37; inhibition, % (concentration not given with the values); purified proteasome/UCH37, Ub-AMC cleavage fluorescence; Q9Y5K5; actives 0.33% (n = 330,000);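 active means mean inhibition over replicate wells above about 20%, limit read from the data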;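 further: 0% = compound-free wells with enzyme and 100% = wells lacking proteasome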
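Schedule: 30 min plus 25 min, room temperature / Material: human UCH37 within purified proteasomes / Technique: AMC fluorescence intensity at 355/460 nm / Buffer or medium: pH 7.4 Tris-HCl (50 mM) with ovalbumin, ATP-MgCl2, DTT / Controls: wells without proteasome as full block, compound-free enzyme plus substrate as uninhibited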
FAS TE block: blocks the thioesterase domain of human fatty acid synthase | recombinant FAS-TE, OMFH fluorogenic substrate, fluorescence endpoint | inhibition, % at 15 µM | actives 0.67% (n = 360,000);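 active means compounds whose normalised, plate-corrected inhibition of enzyme fluorescence in the single-dose primary screen is 50% or more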;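 further: 0% = DMSO with enzyme and 100% = substrate without enzyme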
Target sequence (P49327 whole entry, looked up, the tested form may be a part): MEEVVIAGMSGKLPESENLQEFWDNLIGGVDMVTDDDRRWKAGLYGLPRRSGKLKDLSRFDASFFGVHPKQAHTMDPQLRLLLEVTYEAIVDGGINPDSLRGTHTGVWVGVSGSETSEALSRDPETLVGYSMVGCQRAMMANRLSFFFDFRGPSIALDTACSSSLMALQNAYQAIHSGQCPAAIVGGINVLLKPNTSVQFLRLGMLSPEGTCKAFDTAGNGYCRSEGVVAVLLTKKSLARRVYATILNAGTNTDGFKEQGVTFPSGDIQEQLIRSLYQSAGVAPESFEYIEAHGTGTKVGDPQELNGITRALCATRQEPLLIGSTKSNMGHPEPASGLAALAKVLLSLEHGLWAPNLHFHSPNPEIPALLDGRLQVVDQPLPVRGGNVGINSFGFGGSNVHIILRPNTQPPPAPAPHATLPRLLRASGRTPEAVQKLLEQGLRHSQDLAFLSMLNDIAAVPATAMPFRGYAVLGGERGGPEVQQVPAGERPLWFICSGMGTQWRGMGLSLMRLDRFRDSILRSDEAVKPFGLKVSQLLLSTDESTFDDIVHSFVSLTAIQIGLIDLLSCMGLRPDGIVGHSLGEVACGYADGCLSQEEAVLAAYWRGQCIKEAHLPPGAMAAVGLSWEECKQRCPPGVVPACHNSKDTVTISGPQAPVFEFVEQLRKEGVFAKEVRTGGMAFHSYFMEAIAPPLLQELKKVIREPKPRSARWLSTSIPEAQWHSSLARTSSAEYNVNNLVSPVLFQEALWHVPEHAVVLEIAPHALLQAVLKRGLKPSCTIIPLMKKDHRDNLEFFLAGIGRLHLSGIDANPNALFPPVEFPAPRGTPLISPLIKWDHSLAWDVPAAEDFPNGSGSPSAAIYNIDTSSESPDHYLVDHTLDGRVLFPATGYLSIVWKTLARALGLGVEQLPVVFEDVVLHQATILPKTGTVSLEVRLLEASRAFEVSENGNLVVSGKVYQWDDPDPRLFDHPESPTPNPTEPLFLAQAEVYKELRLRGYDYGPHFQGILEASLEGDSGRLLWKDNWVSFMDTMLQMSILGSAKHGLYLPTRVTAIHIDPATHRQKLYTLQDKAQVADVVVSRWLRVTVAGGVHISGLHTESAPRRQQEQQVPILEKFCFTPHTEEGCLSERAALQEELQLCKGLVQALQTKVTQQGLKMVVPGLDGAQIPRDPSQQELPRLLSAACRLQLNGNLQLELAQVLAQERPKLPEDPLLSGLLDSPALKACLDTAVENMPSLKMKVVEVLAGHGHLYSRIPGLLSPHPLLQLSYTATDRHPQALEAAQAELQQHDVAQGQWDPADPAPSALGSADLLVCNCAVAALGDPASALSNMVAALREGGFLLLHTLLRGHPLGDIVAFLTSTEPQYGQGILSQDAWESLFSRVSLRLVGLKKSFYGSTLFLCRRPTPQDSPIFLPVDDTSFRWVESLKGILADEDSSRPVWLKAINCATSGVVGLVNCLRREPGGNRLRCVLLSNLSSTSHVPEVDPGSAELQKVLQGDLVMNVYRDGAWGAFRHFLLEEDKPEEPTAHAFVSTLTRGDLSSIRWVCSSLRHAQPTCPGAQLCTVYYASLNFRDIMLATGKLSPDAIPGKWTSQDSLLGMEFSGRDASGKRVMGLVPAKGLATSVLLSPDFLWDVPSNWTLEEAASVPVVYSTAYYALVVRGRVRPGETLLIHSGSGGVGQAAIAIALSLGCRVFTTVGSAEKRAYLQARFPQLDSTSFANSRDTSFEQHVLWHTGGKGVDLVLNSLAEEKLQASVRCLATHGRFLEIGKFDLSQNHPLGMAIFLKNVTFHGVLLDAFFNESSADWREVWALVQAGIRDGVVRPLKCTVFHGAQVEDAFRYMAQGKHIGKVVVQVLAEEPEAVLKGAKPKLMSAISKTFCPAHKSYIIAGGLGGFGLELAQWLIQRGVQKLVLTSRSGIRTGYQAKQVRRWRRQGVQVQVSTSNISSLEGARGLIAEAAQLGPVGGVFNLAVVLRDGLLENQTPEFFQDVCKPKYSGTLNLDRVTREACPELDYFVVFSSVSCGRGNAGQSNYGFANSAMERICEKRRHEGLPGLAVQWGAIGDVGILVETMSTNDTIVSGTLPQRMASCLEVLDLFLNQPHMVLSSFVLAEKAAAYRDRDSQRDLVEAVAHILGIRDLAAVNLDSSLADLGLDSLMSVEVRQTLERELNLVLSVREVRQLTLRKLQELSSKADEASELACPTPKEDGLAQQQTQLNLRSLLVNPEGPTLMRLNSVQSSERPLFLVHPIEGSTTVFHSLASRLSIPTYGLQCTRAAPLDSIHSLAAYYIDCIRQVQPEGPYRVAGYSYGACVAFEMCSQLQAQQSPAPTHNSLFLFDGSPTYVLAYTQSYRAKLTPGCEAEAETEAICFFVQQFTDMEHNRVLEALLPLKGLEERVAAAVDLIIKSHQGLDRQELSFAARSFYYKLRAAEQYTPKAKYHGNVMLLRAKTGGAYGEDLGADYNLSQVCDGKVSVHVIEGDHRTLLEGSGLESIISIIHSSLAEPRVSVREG
ALR H2O2 inh: human ALR oxidase inhibition via reduced H2O2. P55789. purified ALR, DTT oxidation, H2O2 HRP-luminol luminescence. inhibition, % (test concentration not listed). actives 3.8% (n = 290,000). AID 485317;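 active means mean replicate inhibition above about 79%, with every replicate also reaching it, limit read from the data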
Rtt109 HAT inh: inhibitors of Candida albicans Rtt109/Vps75 histone acetyltransferase; actives 0.16% (n = 330,000); AID 540336; purified Rtt109/Vps75, ThioGlo CoA-SH fluorescence, 4 h; inhibition, % at 34.9 µM; Q5AAJ8;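 active means inhibition of at least 50% in every replicate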
HDAC3 inhib: human HDAC3 inhibition | O15379 | recombinant HDAC3, fluorogenic peptide/trypsin coupled, fluorescence | inhibition, % at 8.3 µM | actives 0.15% (n = 320,000); in the data active means inhibition above about 26%, passing the limit was not always enough
M18AAP inhibitor: PfM18AAP enzyme inhibition; recombinant PfM18AAP, H-Glu-NHMec fluorogenic cleavage; inhibition, % at 7.35 µM; actives 1.2% (n = 290,000); AID 1822;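 active means inhibition above the campaign mean inhibition over all tested compounds plus 3 SD, cut at about 28% in these data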;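 further: 0% = plate median of test compound wells and 100% = 2 mM ZnCl2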
Starred values were filed as active, the others as inactive; i = inactive; ? = inconclusive; . = no result shown. Hits are enriched below; roughly 4.6% of the tested compounds scored in any of these assays.

SMILES	UCH37 DUB inh	FAS TE block	ALR H2O2 inh	Rtt109 HAT inh	HDAC3 inhib	M18AAP inhibitor
CCOc1ccc(C(=O)Nn2cnnc2)cc1	3.8	-9.5	-0.4	-3.5	-8.6	21.7
N#CC1=C2SCN(c3ccccc3)CN2C(=O)CC1c1c(Cl)cccc1Cl (stereo unspecified)	3.4	9.5	-4.5	?	60.7*	36.1*
COc1ccc(-c2cc(C(F)(F)F)nc(S(C)(=O)=O)n2)cc1	-16.4	9.9	.	-22.4	3.7	11.7
Cc1ccc(C2N3CC4([N+](=O)[O-])CN2CC([N+](=O)[O-])(C3)C4(C)C)cc1 (stereo unspecified)	-0.1	-7.2	-2.5	-4.3	-6.6	1.3
COc1cc(/C=N/NC(=O)NC2CCCCC2)ccc1O	.	2.6	99.1*	-4.0	17.1	1.4
O=C(NN=Cc1cccnc1)c1cc2ccccc2cc1O	10.4	.	.	.	.	.
CCOC(=O)C1(CCC(C)=NNC(N)=O)CC(C)(C)OC1=O (stereo unspecified)	3.4	.	.	.	.	.
O=C(NCCCN1CCOCC1)c1ccc2c(c1)N(Cc1ccc(F)cc1)CCS2	i	-7.6	98.9*	2.2	-48.9	6.4
CCCCc1c(O)nc(SCC(=O)c2ccccc2)[nH]c1=O	3.6	-4.8	98.6*	-68.5	45.6*	0.4
Cc1cnc(NC(=O)CSC(=S)N2CCOCC2)s1	3.3	-5.9	97.1*	0.8	-1.8	1.2
COc1ccc2c(c1)Sc1ccccc1N2CCN(C)C	2.4	-6.6	98.2*	17.8	1.2	-9.4
Cc1ccc[n+](-c2nc([O-])sc2/C=N/Nc2ccc([N+](=O)[O-])cc2)c1	.	6.3	91.9*	1.3	9.2	-4.2
COc1ccc(-c2cc3nnc(-c4ccccc4)nc3s2)cc1	.	-5.6	93.8*	9.6	5.0	0.6
COc1cc(NC(=O)CSc2ncnc3sc4c(c23)CCCC4)c(C(=O)O)cc1OC	5.2	7.5	88.3*	-6.0	-4.5	27.9
Cc1cc(CNC(=O)COc2ccccc2)c2ccccc2n1	2.2	-1.5	.	?	.	-8.7
CCOC(=O)CC(=O)CSc1nc2c(sc(=S)n2-c2ccc(C)c(C)c2)c(=O)[nH]1	9.9	2.7	.	16.2	2.2	0.5
O=[N+]([O-])c1ccc(Cl)c(C=NN2CCN(Cc3ccccc3)CC2)c1	-0.7	.	.	.	.	.
COc1ccc(Cl)cc1NC(=O)CC(C)=NNC(=O)C(=O)NCc1ccccc1	2.7	.	.	.	.	.
COc1cc(NC(=O)COC(=O)/C=C/c2ccc(O)c(OC)c2)cc(OC)c1	-12.9	2.1	-4.1	2.0	-5.9	7.9
CC(C)C(C(=O)Nc1cccnc1)N1C(=O)c2ccccc2C1=O (stereo unspecified)	-0.6	-6.8	-11.7	52.9*	-5.0	-7.5
Cc1cccc(CSC2=NCCN2C(=O)c2ccc(S(=O)(=O)N(C)C)cc2)c1	4.4	23.0	14.0	0.2	-1.6	-7.3
Cc1c(NC(=O)CN2CC(C)OC(C)C2)c(=O)n(-c2ccccc2)n1C (stereo unspecified)	2.1	-4.8	-6.0	7.5	9.3	9.8
Cc1oc(-c2cccs2)nc1CSCC(=O)NC1CC1	-18.1	-1.2	.	-8.3	-3.0	3.6
O=C(CSC(=S)N1CCOCC1)c1cc2ccccc2oc1=O	2.9	-6.8	96.1*	16.1	0.5	-0.9
NC(=O)/C(=C\c1ccco1)NC(=O)c1ccco1	.	-7.0	.	.	.	.
SMILES	UCH37 DUB inh	FAS TE block	ALR H2O2 inh	Rtt109 HAT inh	HDAC3 inhib	M18AAP inhibitor
CCOC(=O)C(=O)NNc1ccccc1OC	5.2	-2.5	98.9*	-2.1	-0.6	11.2
CC(=O)c1cc(-c2ccccc2)n(CCC(=O)NC2CCCC2)c1C	0.1	-5.0	9.4	.	-1.2	2.7
CC(CC(=O)Nc1ccc(Cl)cc1Cl)=NNC(=O)c1ccco1	5.0	.	.	.	.	.
COc1ccc(-c2cc(-c3ccccc3)no2)cc1	0.6	-1.3	0.1	-5.9	5.0	.
S=c1[nH]nc(Cc2cccc3ccccc23)n1-c1ccccc1	0.1	-11.6	89.6*	23.6	2.5	2.6
CCOC(=O)c1[nH]c(C)c(C(=O)Nc2ccc(C)c(C)c2)c1C	5.2	0.0	17.2	0.7	4.0	-7.0
COc1ccc(C=NN2C(=O)C3C4C=CC(C4)C3C2=O)cc1[N+](=O)[O-] (stereo unspecified)	5.7	.	.	.	.	.
Cc1ccsc1C=Nc1ccc(O)cc1	16.5	-6.7	96.2*	7.7	-1.1	11.7
COc1ccccc1C(=O)ON=C(c1ccncc1)c1ccc([N+](=O)[O-])cc1	2.4	.	.	.	.	.
COc1ccc(NC2CCCN(C(=O)c3ccc(OC)o3)C2)cc1 (stereo unspecified)	0.2	-4.5	98.7*	-9.1	-8.9	0.0
C=CCOc1c(Br)cc(C=NNc2ccc(C(=O)O)cc2)cc1OCC	-29.9	.	.	.	.	.

Bioassay records: PubChem BioAssay, several laboratories
